Results: ChEMBL document CHEMBL4312005, “Optimization of pyrrolizine-based Schiff bases with 4-thiazolidinone motif: Design, synthesis and investigation of cytotoxicity and anti-inflammatory potency” (Eur J Med Chem, 2020)
Each block holds one compound with its values, some of them ahead of it.

How the values were obtained:
[1] = system: Rattus norvegicus; test: Antiinflammatory activity against albino rats assessed as inhibition of carrageenan-induced paw edema at 25 mg/kg, po measured after 2 hrs relative to control; format: functional
How it was run: (§1)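 Carrageenan rat paw edema (Winter method) in male and female adult albino rats (100-140 g). […] Swelling inhibition expressed as % of control at 2-4 h after carrageenan injection.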

[2] = system: Rattus norvegicus; test: Antiinflammatory activity against albino rats assessed as inhibition of carrageenan-induced paw edema at 25 mg/kg, po measured after 4 hrs relative to control; format: functional; how it was run: as §1
[3] = system: MRC5; test: Cytotoxicity against human MRC5 cells assessed as reduction in cell growth incubated for 72 hrs by MTT assay; format: cell-based; details: MRC5, 72 h
How it was run: (§2)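 MTT assay on MCF-7, A2780, HT29 and normal MRC5 fibroblast lines (ATCC) grown in DMEM with 10% FBS. Cells exposed to compounds for 72 h, then reduced MTT read at 570 nm.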

[4] = Selectivity index, ratio of IC50 for cytotoxicity against human MRC5 cells to IC50 for antiproliferative activity against human A2780 cells; details: MRC5 cells versus A2780 cells
[5] = system: A2780; test: Antiproliferative activity against human A2780 cells assessed as reduction in cell growth incubated for 72 hrs by MTT assay; format: functional, cell-based; details: A2780, 72 h; how it was run: as §2
[6] = system: MCF7; test: Antiproliferative activity against human MCF7 cells assessed as reduction in cell growth incubated for 72 hrs by MTT assay; format: functional, cell-based; details: MCF7, 72 h; how it was run: as §2
[7] = target: Prostaglandin G/H synthase 1 (Homo sapiens, UniProt P23219); test: Inhibition of human COX1 using arachidonic acid as substrate incubated for 2 mins by ELISA method
Prostaglandin G/H synthase 1, sequence (P23219 whole entry): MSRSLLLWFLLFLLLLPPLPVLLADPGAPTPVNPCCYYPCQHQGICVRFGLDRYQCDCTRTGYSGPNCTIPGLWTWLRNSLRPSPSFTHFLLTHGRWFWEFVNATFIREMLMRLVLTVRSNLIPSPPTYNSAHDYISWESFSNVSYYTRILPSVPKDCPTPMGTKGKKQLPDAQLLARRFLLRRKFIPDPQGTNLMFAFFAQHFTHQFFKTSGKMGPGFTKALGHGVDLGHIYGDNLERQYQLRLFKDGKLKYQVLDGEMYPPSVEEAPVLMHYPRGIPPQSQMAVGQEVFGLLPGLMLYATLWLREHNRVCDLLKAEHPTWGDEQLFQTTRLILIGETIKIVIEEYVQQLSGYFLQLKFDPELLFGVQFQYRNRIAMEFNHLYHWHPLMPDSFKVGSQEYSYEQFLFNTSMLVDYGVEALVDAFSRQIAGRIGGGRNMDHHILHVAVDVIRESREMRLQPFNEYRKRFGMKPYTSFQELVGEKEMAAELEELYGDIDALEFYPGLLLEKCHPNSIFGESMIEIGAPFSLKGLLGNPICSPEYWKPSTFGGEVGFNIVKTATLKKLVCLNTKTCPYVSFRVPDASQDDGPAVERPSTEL

[8] = system: HT-29; test: Antiproliferative activity against human HT-29 cells assessed as reduction in cell growth incubated for 72 hrs by MTT assay; format: functional, cell-based; details: HT-29, 72 h; how it was run: as §2
[9] = Selectivity index, ratio of IC50 for cytotoxicity against human MRC5 cells to IC50 for antiproliferative activity against human MCF7 cells; details: MRC5 cells versus MCF7 cells
[10] = Selectivity index, ratio of IC50 for cytotoxicity against human MRC5 cells to IC50 for antiproliferative activity against human HT-29 cells; details: MRC5 cells versus HT-29 cells
[11] = system: MCF7; test: Antiproliferative activity against human MCF7 cells assessed as cell viability at 5 uM incubated for 48 hrs by MTT assay (reference value: 100 %); format: functional; details: MCF7, 48 h, read-out: Activity
How it was run: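 Preliminary single-dose screen by MTT assay. MCF-7 cells grown in DMEM/10% FBS were exposed to 5 μM compound for 48 h, and growth% was determined. Values are mean ± S.D., n = 6.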

[12] = system: MCF7; test: Cell cycle arrest in human MCF7 cells assessed as subG1 accumulation at 1 uM incubated for 24 hrs by propidium iodide based flow cytometry (reference value: 0.6 to 3 %); format: functional
[13] = system: MCF7; test: Induction of apoptosis in human MCF7 cells assessed as viable cells at 5 uM incubated for 24 hrs by annexin V FITC and propidium iodide staining based flow cytometry (reference value: 76 to 95.9 %); format: functional; details: MCF7, 24 h, read-out: Activity
[14] = system: MCF7; test: Induction of apoptosis in human MCF7 cells assessed as necrotic cells at 5 uM incubated for 24 hrs by annexin V FITC and propidium iodide staining based flow cytometry (reference value: 4.1 to […]); format: functional
[15] = system: MCF7; test: Induction of apoptosis in human MCF7 cells assessed as necrotic cells at 1 uM incubated for 24 hrs by annexin V FITC and propidium iodide staining based flow cytometry (reference value: 4.1 to […]); format: functional
[16] = system: MCF7; test: Induction of apoptosis in human MCF7 cells assessed as early apoptotic cells at 1 uM incubated for 24 hrs by annexin V FITC and propidium iodide staining based flow cytometry (reference value: 0 to 9 %); format: functional
[17] = system: MCF7; test: Induction of apoptosis in human MCF7 cells assessed as late apoptotic cells at 10 uM incubated for 24 hrs by annexin V FITC and propidium iodide staining based flow cytometry (reference value: 0 to 2.5 %); format: functional
[18] = system: MCF7; test: Cell cycle arrest in human MCF7 cells assessed as G1 accumulation at 1 uM incubated for 24 hrs by propidium iodide based flow cytometry (reference value: 49.6 to 55.1 %); format: functional
[19] = system: MCF7; test: Induction of apoptosis in human MCF7 cells assessed as early apoptotic cells at 5 uM incubated for 24 hrs by annexin V FITC and propidium iodide staining based flow cytometry (reference value: 0 to 9 %); format: functional
[20] = system: Rattus norvegicus; test: Antiinflammatory activity against albino rats assessed as inhibition of carrageenan-induced paw edema at 0.5 mmol, po measured after 2 hrs relative to control; format: functional; how it was run: as §1
[21] = system: MCF7; test: Induction of apoptosis in human MCF7 cells assessed as late apoptotic cells at 5 uM incubated for 24 hrs by annexin V FITC and propidium iodide staining based flow cytometry (reference value: 0 to 2.5 %); format: functional
[22] = system: MCF7; test: Cell cycle arrest in human MCF7 cells assessed as S phase accumulation at 1 uM incubated for 24 hrs by propidium iodide based flow cytometry (reference value: 17.3 to 28.5 %); format: functional
[23] = system: MCF7; test: Cell cycle arrest in human MCF7 cells assessed as G1 accumulation at 5 uM incubated for 24 hrs by propidium iodide based flow cytometry (reference value: 49.6 to 55.1 %); format: functional
[24] = system: MCF7; test: Induction of apoptosis in human MCF7 cells assessed as late apoptotic cells at 1 uM incubated for 24 hrs by annexin V FITC and propidium iodide staining based flow cytometry (reference value: 0 to 2.5 %); format: functional
[25] = system: MCF7; test: Cell cycle arrest in human MCF7 cells assessed as S phase accumulation at 10 uM incubated for 24 hrs by propidium iodide based flow cytometry (reference value: 17.3 to 28.5 %); format: functional
[26] = system: MCF7; test: Cell cycle arrest in human MCF7 cells assessed as G2/M phase accumulation at 1 uM incubated for 24 hrs by propidium iodide based flow cytometry (reference value: 17.2 to 26.8 %); format: functional
[27] = system: MCF7; test: Induction of apoptosis in human MCF7 cells assessed as early apoptotic cells at 10 uM incubated for 24 hrs by annexin V FITC and propidium iodide staining based flow cytometry (reference value: 0 to 9 %); format: functional
[28] = system: MCF7; test: Cell cycle arrest in human MCF7 cells assessed as S phase accumulation at 5 uM incubated for 24 hrs by propidium iodide based flow cytometry (reference value: 17.3 to 28.5 %); format: functional
[29] = system: MCF7; test: Induction of apoptosis in human MCF7 cells assessed as necrotic cells at 10 uM incubated for 24 hrs by annexin V FITC and propidium iodide staining based flow cytometry (reference value: 4.1 to […]); format: functional
[30] = system: Rattus norvegicus; test: Antiinflammatory activity against albino rats assessed as inhibition of carrageenan-induced paw edema at 0.5 mmol, po measured after 4 hrs relative to control; format: functional; how it was run: as §1
[31] = system: MCF7; test: Cell cycle arrest in human MCF7 cells assessed as subG1 accumulation at 5 uM incubated for 24 hrs by propidium iodide based flow cytometry (reference value: 0.6 to 3 %); format: functional
[32] = system: MCF7; test: Cell cycle arrest in human MCF7 cells assessed as G1 accumulation at 10 uM incubated for 24 hrs by propidium iodide based flow cytometry (reference value: 49.6 to 55.1 %); format: functional
[33] = system: MCF7; test: Induction of apoptosis in human MCF7 cells assessed as viable cells at 10 uM incubated for 24 hrs by annexin V FITC and propidium iodide staining based flow cytometry (reference value: 76 to 95.9 %); format: functional; details: MCF7, 24 h, read-out: Activity
[34] = system: MCF7; test: Cell cycle arrest in human MCF7 cells assessed as G2/M phase accumulation at 10 uM incubated for 24 hrs by propidium iodide based flow cytometry (reference value: 17.2 to 26.8 %); format: functional
[35] = system: MCF7; test: Cell cycle arrest in human MCF7 cells assessed as G2/M phase accumulation at 5 uM incubated for 24 hrs by propidium iodide based flow cytometry (reference value: 17.2 to 26.8 %); format: functional
[36] = system: MCF7; test: Cell cycle arrest in human MCF7 cells assessed as subG1 accumulation at 10 uM incubated for 24 hrs by propidium iodide based flow cytometry (reference value: 0.6 to 3 %); format: functional
[37] = system: MCF7; test: Induction of apoptosis in human MCF7 cells assessed as viable cells at 1 uM incubated for 24 hrs by annexin V FITC and propidium iodide staining based flow cytometry (reference value: 76 to 95.9 %); format: functional; details: MCF7, 24 h, read-out: Activity

SMILES: Cc1ccc(-c2cc(C(F)(F)F)nn2-c2ccc(S(N)(=O)=O)cc2)cc1 [CELECOXIB]
inhibition in vivo at 25 mg/kg [1]: 37% | inhibition in vivo at 25 mg/kg [2]: 67.4%

SMILES: N#Cc1c(/N=C/c2cccs2)c(C(=O)Nc2ccc(Br)cc2)n2c1CCC2
IC50 [3]: 23.1 µM | selectivity ratio [10]: 1 to 10 | selectivity ratio [4]: 1 to 10 | IC50 [5]: 19.3 µM | IC50 [6]: 9.41 µM | IC50 [7]: > 100 µM | viability at 5 µM [11]: 77% | IC50 [8]: 3.65 µM | selectivity ratio [9]: 1 to 10

SMILES: N#Cc1c(/N=C/c2ccco2)c(C(=O)Nc2ccc(Br)cc2)n2c1CCC2
Activity [12]: 1.1% | viability at 5 µM [13]: 67% | Activity [14]: 15.2% | Activity [15]: 11.4% | Activity [16]: 12.8% | Activity [17]: 5.3% | Activity [18]: 24.5% | Activity [19]: 11.5% | inhibition (INH) [20]: 18.83% | Activity [21]: 6.3% | Activity [22]: 53.7% | IC50 [3]: 15.7 µM | Activity [23]: 25.5% | Activity [24]: 8.8% | Activity [25]: 51.5% | selectivity ratio [10]: 1 to 10 | selectivity ratio [4]: 1 to 10 | Activity [26]: 22.1% | IC50 [5]: 12.2 µM | Activity [27]: 7.2% | IC50 [6]: 6.89 µM | Activity [28]: 53.6% | Activity [29]: 16.4% | IC50 [7]: 13.2 µM | inhibition (INH) [30]: 35.79% | Activity [31]: 0.4% | Activity [32]: 25% | viability at 5 µM [11]: 64% | viability at 10 µM [33]: 71.2% | Activity [34]: 23% | IC50 [8]: 2.04 µM | Activity [35]: 21.8% | selectivity ratio [9]: 1 to 10 | Activity [36]: 0.4% | viability at 1 µM [37]: 67%

Now from value to compound, other results behind:

IC50 [5]: 0.11 µM | IC50 [6]: 0.47 µM | IC50 [7]: > 100 µM | IC50 [8]: 0.12 µM
SMILES: CCC1SCC(=O)N1c1c(C#N)c2n(c1C(=O)Nc1ccc(C)cc1)CCC2 (configuration not stated)
IC50 [3]: 1.7 µM | selectivity ratio [4]: 3 to 15 | selectivity ratio [9]: 3 to 15

IC50 [5]: 4.24 µM | IC50 [6]: 0.84 µM | IC50 [7]: 65.4 µM | IC50 [8]: 2.06 µM
SMILES: CCC1SCC(=O)N1c1c(C#N)c2n(c1C(=O)Nc1ccccc1)CCCC2 (configuration not stated)
IC50 [3]: 11.1 µM | selectivity ratio [9]: 3 to 15

IC50 [5]: 15.6 µM | IC50 [6]: 1.43 µM | IC50 [7]: 27.2 µM | IC50 [8]: 0.14 µM
SMILES: CC/C=N/c1c(C#N)c2n(c1C(=O)Nc1ccccc1)CCCC2
IC50 [3]: 1.53 µM

IC50 [5]: 4.16 µM | IC50 [6]: 0.5 µM | IC50 [7]: > 100 µM | IC50 [8]: 2.97 µM
SMILES: N#Cc1c(/N=C/c2ccccc2)c(C(=O)Nc2ccc(Br)cc2)n2c1CCC2
IC50 [3]: 9 µM | selectivity ratio [10]: 2 to 52 | selectivity ratio [4]: 2 to 52 | viability at 5 µM [11]: 73% | selectivity ratio [9]: 2 to 52

IC50 [5]: 0.27 µM | IC50 [6]: 0.14 µM | IC50 [7]: 14.2 µM | IC50 [8]: 0.89 µM
SMILES: CC/C=N/c1c(C#N)c2n(c1C(=O)Nc1ccc(Br)cc1)CCC2
IC50 [3]: 21.2 µM | selectivity ratio [10]: 24 to 152 | selectivity ratio [4]: 24 to 152 | viability at 5 µM [11]: 49% | selectivity ratio [9]: 24 to 152
